INS promoter act – TRM-6 insulin promoter activation; TRM-6 cells (human fetal islet line), insulin promoter eGFP reporter, imaging; plate-scaled: unstimulated 0, stimulated control 100; activation, % at 2 µM; hit rate 0.81% among 130,000; AID 1296;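 active = activation at 2 µM above a set limit, confirmed on inspection of the cell images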;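 note: share of cells whose green reporter signal exceeds an intensity cutoff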
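test system = TRM-6 insulin promoter–eGFP reporter cells | benchmarks = stimulated versus unstimulated wells as plate controls | read-out basis = percent cells above green-intensity threshold, converted to percent activation versus plate controls | detection = fixed-cell fluorescence microscopy, eGFP plus Hoechst | incubation = tamoxifen pre-incubation 15 h overnight, then compound exposure 48 h at 37 °C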
* hit, by the source's call; [ ] = remark or other dose. The sample as a whole holds a higher share of hits than the screen did.

SMILES | INS promoter act
Cc1ccccc1NC1(C#N)C(=O)Nc2ccccc21 (configuration not stated) | -9
COC(=O)c1c(-c2cccc3ccccc23)csc1NC(=O)Cc1ccc(OC)c(OC)c1 | -2
CN(C)S(=O)(=O)c1ccc(C(=O)Nc2ccc(CN3CCCC3)cc2)cc1 | 6
CCCCC/C(=N\NC(=O)CCC(=O)NCc1ccccc1)c1ccccc1 | 371*
O=C(CN1CCOCC1)Nc1ccc(S(=O)(=O)NC2CCCCC2)cc1 | 200*
Clc1ccccc1-c1nnc(-c2cccs2)o1 | 0
COC(=O)N/N=C/c1cccc(OCCSc2ccc(Cl)cc2)c1 | -8
c1cc(CSc2nnc(-c3ccc4c(c3)OCO4)o2)ccn1 | 7
CCOc1ccc(CCNC(=O)C(CCC(N)=O)NC(=O)OCc2ccccc2)cc1OCC (configuration not stated) | 229*
O=C(/C=C/c1c(Cl)cccc1Cl)n1cccn1 | 0
COc1ccccc1N(CC(=O)Nc1cc(C)on1)S(=O)(=O)c1ccc(Cl)cc1 | -3
O=C1CSC(c2ccccc2)N1CC(O)c1ccc([N+](=O)[O-])cc1 (configuration not stated) | -6
CCN(CC)CC#CCC(C)(c1ccccc1)c1ccccc1 | 8
O=C(CSc1nnc(-c2cccnc2)n1Cc1ccco1)NCc1ccc2c(c1)OCO2 | 285*
O=C(c1ccco1)N1CCN(C(=O)c2cc(-c3ccccn3)nc3ccc(Cl)cc23)CC1 | 6
Fc1ccccc1/C=N/NC(=S)Nc1ccc(Cl)cc1Cl | 114
Cc1cc2nc(CCN(C(=S)NCC(C)C)C3CCCC3)[nH]c2cc1C | -4
COc1cc2c(cc1NC(=O)c1cncc(Br)c1)oc1ccccc12 | 444*
CCS(=O)(=O)c1ccc(N=Nc2ccc(O)c3ncccc23)c(OC)c1 | 625*
Cc1cccc(NC(=O)C(=O)NCc2ccc3c(c2)OCO3)c1C | -5
CN(C)c1ccc(/C=N/NC(=O)C(=O)/C=C2\NC3(CCCC3)Cc3ccccc32)cc1 | -8
COc1ccc(C(=O)CSc2nnc(-c3cc(C)cc(C)c3)o2)cc1 | 3
O=C(/C=C/c1ccc(OC2CSC2)cc1)c1ccc(Cl)cc1 | 4
O=C(Cc1ncc(C(F)(F)F)cc1Cl)NCCc1ccccc1 | 9
O=C1NCCN(Cc2cccc(Oc3ccccc3)c2)C1CC(=O)N1CCCO1 (configuration not stated) | 0
SMILES | INS promoter act
Cc1cccc(C(=O)Nc2nccs2)c1[N+](=O)[O-] | -4
CC(=O)Oc1ccc(N(C(C)=O)S(=O)(=O)c2cccs2)c2ccccc12 | -10
O=C(CCN1CCN(S(=O)(=O)c2ccc(Br)cc2)CC1)Nc1ccccc1F | 0
CCC(C)n1c(SCC(=O)Nc2cc(C(C)(C)C)nn2-c2ccccc2)nc2ccccc2c1=O (configuration not stated) | 0
CCCC(=O)NCn1nnc(-c2ccc(Cl)cc2)n1 | 488*[fluoresces]
Cc1ccc(C(=O)N/N=C/c2ccc([N+](=O)[O-])s2)cc1 | 8
O=C1CCSc2ccc(Cl)cc2N1Cc1ccc(Cl)cc1 | 4
CCOc1cccc(C(=O)NC(=S)NCc2cccnc2)c1 | -7
O=C1C=CC(O)(c2cc(=O)c3c(O)cc(O)cc3o2)C=C1 | 224
CC12CCC(C(=O)Nc3ccccc3N3CCOCC3)(CC1=O)C2(C)C (configuration not stated) | 8
CCN(CC(=O)Nc1ccc2c(c1)CCC2)Cc1nc2ccccc2c(=O)[nH]1 | 0
CCOC(=O)C1(CC2CC2)CCN(Cc2ccc(OC)cc2F)CC1 | 5
Cc1ccc(C(=O)NCc2ccco2)cc1S(=O)(=O)N1CCOCC1 | 5
C[N+]1(C2CCC3CCCC2C3O)CCCC1 (configuration not stated) | -1
O=[N+]([O-])c1ccc(N/N=C/c2ccc[nH]2)cc1 | 245*
C=CCN1C(=O)/C(=C/c2ccc(N(C)C)cc2)S/C1=N\c1nnc(CC)s1 | 163*
CCOc1cccc(C(=O)N2CCCCC2c2cccnc2)c1 (configuration not stated) | 164*
NC(=O)CSc1nnc(COc2ccccc2)n1CCc1ccccc1 | -6
COc1ccc(CSCC(=O)Nc2ccccc2SC)cc1 | 367*
Cc1cc(OCC(=O)N2CCOCC2)cc2oc(=O)c3ccccc3c12 | 424*
CC(=O)c1c(C(C)=O)c(C)n(C2CCCCC2)c1C | 3
Cc1ccc(N2C(=O)C3C(c4ccccc4)N4CCCN4C3(C)C2=O)cc1 (configuration not stated) | 0
Cc1noc(C)c1S(=O)(=O)N1CCCC(C(=O)NC2CCCCC2)C1 (configuration not stated) | -8
CC(Sc1nc(NCc2ccccc2)nc(N2CCOCC2)n1)C(=O)Nc1ccccc1 (configuration not stated) | 8
Cc1ccc(C(=O)O)cc1-c1ccc(C=C2C(=O)c3ccccc3C2=O)o1 | 0
SMILES | INS promoter act
CCN1C(=O)/C(=C\N2CCN(C)CC2)SC1=S | 9
Cc1cc(NC(=O)/C=C/c2ccc(F)cc2)n(-c2nc3ccccc3[nH]2)n1 | -10
COc1ccc(Br)cc1C(=O)O | -9
COc1cccc(NC(=O)CN2C(=O)NC(C)(CC(C)C)C2=O)c1 (configuration not stated) | 2
COC(=O)c1[nH]c2ccc(C)cc2c1NC(=O)Nc1ccccc1OC | 0
O=C(NCc1ccco1)C(c1ccccc1)N(Cc1ccccc1)C(=O)Cn1nnc2ccccc21 (configuration not stated) | 64
CC(c1ccc(F)cc1)n1c(Cn2ncc3ccccc3c2=O)n[nH]c1=S (configuration not stated) | -4
COc1ccc(N2CCN(C(=O)CCCn3c(=O)[nH]c4cc(Cl)ccc4c3=O)CC2)cc1 | -74
CC(=NCCCNC1CCCCC1)C1=C(O)CC(C)(C)CC1=O | 89*
CCCCCC/C(=N\NS(C)(=O)=O)c1ccccc1 | 0
Cc1ccc(-n2c(SCC(=O)N3CCOCC3)nnc2-c2cccnc2)cc1 | 3
Cc1cc(C)n(-c2nc3c(c(=O)n(C)c(=O)n3C)n2CC(O)COc2ccccc2C)n1 (configuration not stated) | -77
COc1ccc(-c2nc(CS(=O)CC(=O)NCCCN3CC(C)CC(C)C3)c(C)o2)cc1OC (configuration not stated) | -7
Cc1ccc(S(=O)(=O)Nc2ccc(N(C)C)cc2)cc1 | 0
O=[N+]([O-])c1cccc(-c2nc(NCc3ccccc3)c3ccccc3n2)c1 | 322*
CCOC(=O)/C(C#N)=C\c1ccc(OCC(=O)Nc2ccc(C)cc2C)c(OC)c1 | 8
CN1/C(=N\O)c2cccc3cccc1c23 | 7
CC(=O)Nc1ccccc1C(=O)N1CCN(Cc2ccccc2)CC1 | 0
Cc1ccnc(SCCn2c(N3CCC(C)CC3)nc3c2c(=O)n(C)c(=O)n3C)n1 | -41
O=C1OC(c2ccc(F)cc2)=C/C1=C\c1ccc([N+](=O)[O-])o1 | 169
Cc1ccc(C(C(=O)Nc2ccc3c(c2)OCO3)N(C)C(=O)Cc2c[nH]c3ccccc23)cc1 (configuration not stated) | -7
Cn1c(CNC(=O)c2ccc(F)cc2)nc2ccccc21 | 0
CCOC(=O)c1ccc(S(=O)(=O)Nc2ccc3cn[nH]c3c2)cc1 | 5
Cc1ccc(Nc2nc(NCC3CCCO3)nc(N)c2[N+](=O)[O-])cc1C (configuration not stated) | 5
COc1ccc(NC(=O)c2ccc(Cl)c(S(=O)(=O)N3CCc4ccccc4C3)c2)cn1 | 0
SMILES | INS promoter act
C#CCCCCCCC#CCN(C)C | 0
CCOC(=O)CCC(=O)N1CCOCCOCCN(C(=O)CCC(=O)OCC)CCOCCOCC1 | 0
O=C(Nc1nnc(-c2ccccc2Cl)o1)c1ccc(S(=O)(=O)N2CCCCCC2)cc1 | 400*
COc1ccc(C(=O)N/N=C/c2ccc(OC)c(OS(=O)(=O)c3ccccc3)c2)cc1 | -5
CCOC(=O)c1ccccc1NC(=O)CN(c1ccc(OCC)cc1)S(C)(=O)=O | 387*
CC(C)CC(=O)NC(=S)Nc1ccc(NC(=O)c2cccs2)cc1 | -9
COc1cc(-c2nnc(SC(C)C(=O)Nc3c(C)n(C)n(-c4ccccc4)c3=O)o2)cc(OC)c1OC (configuration not stated) | 0
